The source made the active and inactive calls. The rule behind the calls is not given here.
Assays:
T47D [1] = experiment: Inhibition of PR-A gene expression in human T47D cells at 25 nM by syber green assay; format: functional
Outline: (§1)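 T47D cells plated at 80,000/well without antibiotics two days before Oligofectamine transfection with agRNA duplex (25 or 100 nM final); medium changed at 24 h, harvest day 5 unless stated otherwise. TRIzol total RNA; PR mRNA by real-time PCR with SYBR Green: 50 °C 2 min, 95 °C 10 min, 40 cycles 95 °C 15 s/60 °C 1 min.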

T47D [2] = experiment: Inhibition of PR-B gene expression in human T47D cells at 25 nM by syber green assay; format: functional; outline: as §1
T47D [3] = experiment: Inhibition of PR-A gene expression in human T47D cells by syber green assay; format: functional, cell-based; outline: as §1
T47D [4] = experiment: Inhibition of PR-B gene expression in human T47D cells by syber green assay; format: functional, cell-based; outline: as §1
T47D [5] = experiment: Inhibition of PR-A gene expression in human T47D cells at 25 nM by syber green assay in presence of 10 nM estradiol; format: functional, cell-based
T47D [6] = experiment: Inhibition of PR-B gene expression in human T47D cells at 25 nM by syber green assay in presence of 10 nM estradiol; format: functional, cell-based
T47D [7] = experiment: Inhibition of PR-A mRNA gene expression in human T47D cells at 100 nM by syber green assay; format: functional; outline: as §1
T47D [8] = experiment: Inhibition of PR-B mRNA gene expression in human T47D cells at 100 nM by syber green assay; format: functional
Outline: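 T47D cells in RPMI-1640 with 10% FBS, NEAA, insulin, 37 °C, 5% CO2. Plated two days before transfection without antibiotics. Oligofectamine-mediated duplex RNA transfection at 100 nM final, medium changed at 24 h, harvest five days post-transfection. Total RNA extracted with TRIzol. hPR mRNA quantified by SYBR Green qPCR: 50 °C 2 min, 95 °C 10 min, then 40 cycles of 95 °C 15 s / 60 °C 1 min.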

T47D [9] = experiment: Inhibition of PR-A gene expression in human T47D cells harboring inactive DNA methyltransferase-1 at 25 nM by syber green assay; format: functional, cell-based
T47D [10] = experiment: Inhibition of PR-B gene expression in human T47D cells harboring inactive DNA methyltransferase-1 at 25 nM by syber green assay; format: functional, cell-based
T47D [11] = experiment: Effect of DNA methylation at (-112) CpG site near PR-B transcription start site (-9) in human T47D cells by sodium bisulfite sequencing analysis; format: functional, cell-based
Outline: (§2)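 T47D cells (RPMI-1640, 10% FBS, NEAA, insulin; 37 °C, 5% CO2) transfected with agRNA duplexes via Oligofectamine, medium changed at 24 h. Genomic DNA bisulphite-treated, regions around AR and hPR-B start sites PCR-amplified (HotStarTaq, 100 ng treated DNA), gel-purified, TOPO TA cloned; 5–15 colonies per plate miniprepped and sequenced.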

T47D [12] = experiment: Effect of DNA methylation at (-75) CpG site near PR-B transcription start site (-9) in human T47D cells by sodium bisulfite sequencing analysis; format: functional, cell-based; outline: as §2
T47D [13] = experiment: Effect of DNA methylation at (-46) CpG site near PR-B transcription start site (-9) in human T47D cells by sodium bisulfite sequencing analysis; format: functional, cell-based; outline: as §2
T47D [14] = experiment: Effect of DNA methylation at (-23) CpG site near PR-B transcription start site (-9) in human T47D cells by sodium bisulfite sequencing analysis; format: functional, cell-based; outline: as §2
T47D [15] = experiment: Effect of DNA methylation at (+20) CpG site near PR-B transcription start site (-9) in human T47D cells by sodium bisulfite sequencing analysis; format: functional, cell-based
Outline: (§3)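 T47D cells grown in RPMI-1640 with 10% FBS, 0.5% NEAA, insulin and P/S at 37 °C, 5% CO2. They were plated at 80,000 cells/well 2 days before lipid transfection with 25 nM or 100 nM duplex, with medium changed at 24 h. Cells were harvested 5 days post-transfection. 100 ng bisulfite-treated DNA was PCR-amplified, and products were TA-cloned. 5–15 colonies per plate were sequenced.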

T47D [16] = experiment: Effect of DNA methylation at (+45) CpG site near PR-B transcription start site (-9) in human T47D cells by sodium bisulfite sequencing analysis; format: functional, cell-based; outline: as §2
T47D [17] = experiment: Effect of DNA methylation at (+107) CpG site near PR-B transcription start site (-9) in human T47D cells by sodium bisulfite sequencing analysis; format: functional, cell-based; outline: as §3
T47D [18] = experiment: Effect of DNA methylation at (+112) CpG site near PR-B transcription start site (-9) in human T47D cells by sodium bisulfite sequencing analysis; format: functional, cell-based; outline: as §3
T47D [19] = experiment: Effect of DNA methylation at (+125) CpG site near PR-B transcription start site (-9) in human T47D cells by sodium bisulfite sequencing analysis; format: functional, cell-based; outline: as §3
T47D [20] = experiment: Effect of DNA methylation at (+149) CpG site near PR-B transcription start site (-9) in human T47D cells by sodium bisulfite sequencing analysis; format: functional, cell-based; outline: as §3
T47D [21] = experiment: Effect of DNA methylation at (+162) CpG site near PR-B transcription start site (-9) in human T47D cells by sodium bisulfite sequencing analysis; format: functional, cell-based; outline: as §3
T47D [22] = experiment: Effect of DNA methylation at (+166) CpG site near PR-B transcription start site (-9) in human T47D cells by sodium bisulfite sequencing analysis; format: functional, cell-based; outline: as §3
T47D [23] = experiment: Effect of DNA methylation at (+173) CpG site near PR-B transcription start site (-9) in human T47D cells by sodium bisulfite sequencing analysis; format: functional, cell-based; outline: as §3
T47D [24] = experiment: Effect of DNA methylation at (+190) CpG site near PR-B transcription start site (-9) in human T47D cells by sodium bisulfite sequencing analysis; format: functional, cell-based; outline: as §3
T47D [25] = experiment: Effect of DNA methylation at (+216) CpG site near PR-B transcription start site (-9) in human T47D cells by sodium bisulfite sequencing analysis; format: functional, cell-based; outline: as §3
T47D [26] = experiment: Effect of DNA methylation at (+225) CpG site near PR-B transcription start site (-9) in human T47D cells by sodium bisulfite sequencing analysis; format: functional, cell-based; outline: as §3
T47D [27] = experiment: Effect of DNA methylation at (+267) CpG site near PR-B transcription start site (-9) in human T47D cells by sodium bisulfite sequencing analysis; format: functional, cell-based; outline: as §3
T47D [28] = experiment: Effect of DNA methylation at (+295) CpG site near PR-B transcription start site (-9) in human T47D cells by sodium bisulfite sequencing analysis; format: functional, cell-based; outline: as §3
T47D [29] = experiment: Effect of DNA methylation at (+319) CpG site near PR-B transcription start site (-9) in human T47D cells by sodium bisulfite sequencing analysis; format: functional, cell-based; outline: as §3
T47D [30] = experiment: Effect of DNA methylation at (+335) CpG site near PR-B transcription start site (-9) in human T47D cells by sodium bisulfite sequencing analysis; format: functional, cell-based; outline: as §3
T47D [31] = experiment: Effect of DNA methylation at (+337) CpG site near PR-B transcription start site (-9) in human T47D cells by sodium bisulfite sequencing analysis; format: functional, cell-based; outline: as §3
T47D [32] = experiment: Effect of DNA methylation at (+353) CpG site near PR-B transcription start site (-9) in human T47D cells by sodium bisulfite sequencing analysis; format: functional, cell-based; outline: as §3
T47D [33] = experiment: Effect of DNA methylation at (+356) CpG site near PR-B transcription start site (-9) in human T47D cells by sodium bisulfite sequencing analysis; format: functional, cell-based; outline: as §3
T47D [34] = experiment: Effect of DNA methylation at (+362) CpG site near PR-B transcription start site (-9) in human T47D cells by sodium bisulfite sequencing analysis; format: functional, cell-based; outline: as §3
T47D [35] = experiment: Effect of DNA methylation at (+379) CpG site near PR-B transcription start site (-9) in human T47D cells by sodium bisulfite sequencing analysis; format: functional, cell-based; outline: as §3
T47D [36] = experiment: Effect of DNA methylation at (+398) CpG site near PR-B transcription start site (-9) in human T47D cells by sodium bisulfite sequencing analysis; format: functional, cell-based; outline: as §3
T47D [37] = experiment: Effect of DNA methylation at (+41) CpG site near PR-B transcription start site (-9) in human T47D cells by sodium bisulfite sequencing analysis; format: functional, cell-based; outline: as §2
T47D [38] = experiment: Cytotoxicity against human T47D cells assessed as effect on cellular morphology; format: cell-based
T47D [39] = experiment: Inhibition of PR-A gene expression in human T47D cells at 25 nM in presence of 4 uM of 5-aza-Dc
T47D [40] = experiment: Inhibition of PR-B gene expression in human T47D cells at 25 nM in presence of 4 uM of 5-aza-Dc

Cc1cn(CC(=O)N(CCNC(=O)CN(CCNC(=O)CN(CCNC(=O)CN(CCNC(=O)CN(CCNC(=O)CN(CCNC(=O)CN(CCNC(=O)CN(CCNC(=O)CN(CCNC(=O)CN(CCNC(=O)CN(CCNC(=O)CN(CCNC(=O)CN(CCNC(=O)CN(CCNC(=O)CN(CCNC(=O)CN(CCNC(=O)CN(CCNC(=O)CN(CCNC(=O)CN(CCNC(=O)CN(CCNC(=O)CN)C(=O)Cn2ccc(=O)[nH]c2=O)C(=O)Cn2cnc3c(=O)[nH]c(N)nc32)C(=O)Cn2ccc(=O)[nH]c2=O)C(=O)Cn2ccc(N)nc2=O)C(=O)Cn2ccc(=O)[nH]c2=O)C(=O)Cn2cnc3c(=O)[nH]c(N)nc32)C(=O)Cn2cnc3c(=O)[nH]c(N)nc32)C(=O)Cn2ccc(N)nc2=O)C(=O)Cn2ccc(N)nc2=O)C(=O)Cn2cnc3c(N)ncnc32)C(=O)Cn2cnc3c(=O)[nH]c(N)nc32)C(=O)Cn2ccc(=O)[nH]c2=O)C(=O)Cn2ccc(N)nc2=O)C(=O)Cn2ccc(N)nc2=O)C(=O)Cn2cnc3c(N)ncnc32)C(=O)Cn2ccc(N)nc2=O)C(=O)Cn2cnc3c(N)ncnc32)C(=O)Cn2cnc3c(=O)[nH]c(N)nc32)C(=O)Cn2ccc(N)nc2=O)CC(=O)NCCN(CC(=O)NCC(=O)O)C(=O)Cn2cc(C)c(=O)[nH]c2=O)c(=O)[nH]c1=O
inhibition at 0.025 µM (T47D [1]): 79% | inhibition at 0.025 µM (T47D [2]): 88% | IC50 (T47D [3]): 2.5 nM | IC50 (T47D [4]): 2.5 nM | inhibition (T47D [5]): Active | inhibition (T47D [6]): Active | inhibition at 0.1 µM (T47D [7]): 95% | inhibition at 0.1 µM (T47D [8]): 100% | inhibition (T47D [9]): Active | inhibition (T47D [10]): Active | Activity (T47D [11]): inactive | Activity (T47D [12]): inactive | Activity (T47D [13]): inactive | Activity (T47D [14]): inactive | Activity (T47D [15]): inactive | Activity (T47D [16]): inactive | Activity (T47D [17]): inactive | Activity (T47D [18]): inactive | Activity (T47D [19]): inactive | Activity (T47D [20]): inactive | Activity (T47D [21]): inactive | Activity (T47D [22]): inactive | Activity (T47D [23]): inactive | Activity (T47D [24]): inactive | Activity (T47D [25]): inactive | Activity (T47D [26]): inactive | Activity (T47D [27]): inactive | Activity (T47D [28]): inactive | Activity (T47D [29]): inactive | Activity (T47D [30]): inactive | Activity (T47D [31]): inactive | Activity (T47D [32]): inactive | Activity (T47D [33]): inactive | Activity (T47D [34]): inactive | Activity (T47D [35]): inactive | Activity (T47D [36]): inactive | Activity (T47D [37]): inactive | Activity (T47D [38]): Non-toxic | inhibition (T47D [39]): Active | inhibition (T47D [40]): Active
